# Compound activity as filed in PubChem BioAssay.
# SIRT5 inh: sirtuin-5 (human) deacylase inhibition; 1.1% of 330,000 active; Q9NXA8; Purified SirT5, succinyl-peptide AMC, trypsin-coupled fluorescence; inhibition, % at 15 µM; in the data active = inhibition above about 15%
# Target sequence (Q9NXA8 whole entry, looked up): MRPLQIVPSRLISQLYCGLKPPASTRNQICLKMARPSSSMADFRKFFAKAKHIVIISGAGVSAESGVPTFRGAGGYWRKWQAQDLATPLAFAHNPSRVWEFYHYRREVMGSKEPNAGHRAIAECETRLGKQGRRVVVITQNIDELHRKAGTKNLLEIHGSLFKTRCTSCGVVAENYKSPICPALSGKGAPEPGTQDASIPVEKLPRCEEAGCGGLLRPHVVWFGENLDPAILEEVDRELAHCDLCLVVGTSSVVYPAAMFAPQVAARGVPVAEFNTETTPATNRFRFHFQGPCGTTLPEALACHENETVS
# rRNA inh HTS: inhibitors of bacterial rRNA selective over humanized ribosomes; E. coli WT GFP vs humanized-ribosome RFP mutants, fluorescence, 24 h; stronger effect = lower value; DMSO median 0, no signal -100; GFP signal change (wild-type ribosome), % (concentration not given with the values); 1.6% of 350,000 active; AID 720706;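 active = significant combined selectivity score with lowered wild-type GFP, culture density cut under 30%, mutant RFP and density less affected; inactive = any of these conditions unmet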
# FN deposition inh: fibronectin deposition inhibition; AH1F fibroblasts, Alexa488-fibronectin deposition fluorescence, overnight; inhibition, % at 12.6 µM; 0.086% of 350,000 active; AID 743247;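 active = mean inhibition across replicates of 30% or more, regardless of how many single replicates reach that level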
#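 material = AH1F fibroblast monolayer depositing Alexa488-labelled fibronectin into matrix | amount = 10000 AH1F cells/well | buffer or medium = DMEM plus 2% serum, read in PBS | incubation = 1 h cell adhesion before compound, then overnight fibronectin incubation | detection = fluorescence at 485 nm excitation, 525 nm emission | evaluation = percent inhibition as loss of matrix-bound fibronectin fluorescence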
# C2C12 statin: suppression of simvastatin myotoxicity; C2C12 myotubes + simvastatin, ATP luminescence, 48 h; scaled: DMSO 0, geranylgeraniol control 100; rescue of ATP level, % at 7.49 µM; 0.78% of 330,000 active;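 active = mean ATP rescue above about 67%, or every replicate alone reaching that limit, limit read from the data, passing the limit was not always enough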;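 note: myotubes were challenged with 10 µM simvastatin during compound exposure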
# E-selectin induc: induces E-selectin expression in human endothelial cells. P16581. HUVEC E-selectin immunofluorescence imaging; normalized: neutral wells 0, TNF-alpha wells 100. activation, % at 7.58 µM. 0.37% of 260,000 active. AID 686992;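 active = mean E-selectin-positive cell signal at least 10% of the positive control, reached in at least 60% of replicates, without over 20% cell loss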
#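 Test system: HUVEC | Signal: Immunofluorescence imaging | Read-out: Percent E-selectin-positive cells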
# FGF22 binding: binders of recombinant human FGF22 by thermal shift; activity (Tm shift, normalised), % at 9.99 µM; SYPRO orange fluorescence; percent of sucrose octasulfate shift, DMSO zero; AID 651658; 1.5% of 340,000 active;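 active = mean Tm shift, scaled 0 neutral to 100 positive control, at about 1.3% or above, every replicate too, limit read from the data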
# Target sequence (Q9HCT0 whole entry, looked up): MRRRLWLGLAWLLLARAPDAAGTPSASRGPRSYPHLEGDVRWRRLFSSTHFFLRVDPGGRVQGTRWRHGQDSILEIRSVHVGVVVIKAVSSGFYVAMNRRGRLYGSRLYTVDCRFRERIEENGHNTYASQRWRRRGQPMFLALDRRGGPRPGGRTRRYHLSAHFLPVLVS
# A number is an active result; n = inactive; x = no result given. Only some compounds are listed: those with a hit (about 4% of all), similar ones and a draw of the others.
SMILES,SIRT5 inh,rRNA inh HTS,FN deposition inh,C2C12 statin,E-selectin induc,FGF22 binding
Cc1c(Cl)c(C(F)F)nn1CC(=O)NC1C(=O)N2C(C(=O)O)=C(CSc3nnnn3C)CSC12 (configuration not stated),n,n,n,x,n,n
Cc1cccc(NC(=O)N2CCCC(CNC(=O)c3ccccc3Cl)C2)c1C (configuration not stated),30.5,n,n,n,n,n
COc1ccccc1CCNC(=O)c1cc(COc2cccc(C(F)(F)F)c2)on1,n,-34,n,n,x,n
COc1ccccc1-c1ccc2c(c1)O[C@@H](CN(C)C(=O)Nc1ccccc1)[C@@H](C)CN([C@@H](C)CO)S2(=O)=O,n,n,x,n,n,n
O=C1/C(=C/c2cccs2)SC(=S)N1CC(=O)N1CCCCC1CCO (configuration not stated),n,-24.8,n,n,x,n
CO[C@H]1CN(C)C(=O)c2ccc(NC(=O)C3CCCC3)cc2OC[C@H](C)N(CC2CC2)C[C@H]1C,n,n,n,n,n,n
CCc1ccccc1OCCCCN1CCCC1,n,x,x,x,x,x
Cc1cc(C)nc(SCCn2c(N3CCCCC3)nc3c2c(=O)n(C)c(=O)n3C)n1,x,x,n,n,x,x
CC(NC(=O)c1ccncc1)C(c1cccs1)N1CCOCC1 (configuration not stated),19.9,n,x,n,x,n
C[C@]12c3[nH]c4ccc(Cl)cc4c3CCN1C(=O)[C@@H](CC(=O)NCc1ccco1)C[C@@H]2C(=O)N1CCCCC1,n,n,34.0,n,53.0,n
CC(C)c1onc(C(=O)Nc2cccc(Cl)c2)c1[N+](=O)[O-],n,n,n,x,x,43
C=CCN(c1ccccc1)S(=O)(=O)c1cccc(C(=O)NCc2ccncc2)c1,n,n,n,n,n,n
COc1ccc(N2CCN(C(=O)C(=O)c3cccc([N+](=O)[O-])c3)CC2)cc1,x,-4.6,n,x,n,n
c1ccc(C2=Nn3c(nnc3-c3ccncc3)SC2)cc1,x,x,n,n,x,x
Cc1nn(CC(=O)NCCc2ccccc2)c(=O)c2ccccc12,x,x,x,136.8,x,x
c1ccc2c(c1)CCc1ccccc1C2=C1CCNCC1,n,-36,n,x,n,n
C[C@@H]1CN([C@@H](C)CO)C(=O)c2cc(C#Cc3ccccc3F)cnc2O[C@@H]1CN(C)S(=O)(=O)c1ccccc1F,n,n,n,n,n,n
O=C(Oc1c(-c2ccccc2)c(=O)n2c3c(cccc13)CC2)c1ccc(F)cc1,n,x,n,x,x,n
CCc1noc(C)c1C(=O)OCC(=O)NCc1ccc(Cl)cc1,18,n,n,n,n,n
O=C(N1CCOCC1)N1CCN(S(=O)(=O)N2CCOCC2)CC1,x,x,x,114,x,x
Cc1ccc(Nc2nc3nonc3nc2N(C)C)cc1,x,x,x,88,x,x
C[C@H]1CN([C@@H](C)CO)C(=O)Cc2cc(NS(=O)(=O)c3cccs3)ccc2O[C@H]1CN(C)Cc1ccc(C(F)(F)F)cc1,n,n,x,n,n,n
O=C(Nc1nccs1)c1ccc(S(=O)(=O)NCC2CCCCC2)cc1,x,x,n,n,x,x
ONC(=Nc1ccccc1Cl)c1c(F)cccc1F,n,-37.0,n,x,x,n
CO[C@@H]1CN(C)C(=O)c2ccc(NC(=O)c3cnccn3)cc2OC[C@@H](C)N(C(=O)c2cnccn2)C[C@H]1C,x,n,n,n,n,n
SMILES,SIRT5 inh,rRNA inh HTS,FN deposition inh,C2C12 statin,E-selectin induc,FGF22 binding
CCOC(=O)C1CCN(C(=O)CCN2C(=O)C3C4C=CC(C4)C3C2=O)CC1 (configuration not stated),x,x,n,n,x,x
O=C(OCc1cccc(F)c1)c1ccc2c(=O)n3c(nc2c1)CCC3,n,-24.1,n,n,x,n
C[C@@H]1CN([C@H](C)CO)C(=O)c2cc(NS(=O)(=O)c3ccccc3)ccc2O[C@@H](C)CCCCO[C@H]1CN(C)Cc1ccc(C(F)(F)F)cc1,19,n,n,x,n,x
O=C(CCN1C(=O)/C(=C/c2cccs2)SC1=S)Nc1ccccc1O,n,n,n,n,29.8,n
CCOc1ccccc1CN1CCNC(=O)C1CC(=O)N(C)CCc1ccccn1 (configuration not stated),n,n,n,118.4,n,n
O=C(Cc1cccnc1)N1CC2(C1)[C@@H](c1ccccc1)[C@@H](CO)N2C(=O)C1CCC1,n,n,n,x,n,x
Cc1nn(C)c(C(=O)Nc2ccn(C34CC5CC(CC(C5)C3)C4)n2)c1[N+](=O)[O-],n,-32,n,x,n,n
CC(=O)Nc1c(O)nc(SC/C=C/CSc2nc(O)c(NC(C)=O)c(=O)[nH]2)[nH]c1=O,n,n,n,x,x,43
COCCN=C1Sc2nc3ccc(C)cc3cc2CN1Cc1cccs1,n,n,x,x,x,n
C[C@H](CO)N1C[C@H](C)[C@@H](CN(C)Cc2ccccc2)Oc2ccc(NC(=O)Nc3ccc(F)cc3)cc2C1=O,n,n,x,n,n,n
CCN(CC)CCN1C(=O)C(=O)/C(=C(/O)c2ccc(S(=O)(=O)N3CCOCC3)cc2)C1c1ccc(C(C)C)cc1 (configuration not stated),n,n,n,n,x,n
Cc1ccc(NS(=O)(=O)c2c(F)cc(F)c(Cl)c2F)cc1S(=O)(=O)N1CCOCC1,x,n,n,x,n,44
NC(=O)NCC#Cc1ccc2c(c1)[C@]1(C(=O)N2)[C@H](c2ccc(OCCO)cc2)N2[C@H](c3ccccc3)[C@H](c3ccccc3)OC(=O)[C@H]2[C@@H]1C(=O)O,n,x,x,x,x,n
O=C(Nc1ccc(Cl)cc1)N1C[C@@H]2[C@H](c3ccccc31)[C@H](CO)N2CC1CCCCC1,n,n,n,n,n,n
COc1cccc(-c2ccc3c(c2)[C@H]2[C@H](CCN2C(=O)C2CCOCC2)[C@H](CO)N3)c1,n,n,n,n,n,n
CCc1ccc(CNCc2cccnc2)cc1,x,x,x,114,x,x
Nc1nc2ccccc2[nH]1,n,n,n,n,n,n
O=C(Nc1nnc(Cc2ccc(Cl)cc2)s1)C1CCCO1 (configuration not stated),n,n,n,x,n,43
COc1ccc(S(=O)(=O)N(C)C[C@@H]2Oc3ccc(NC(=O)Nc4ccc(F)cc4)cc3CC(=O)N([C@@H](C)CO)C[C@@H]2C)cc1,x,n,n,n,n,n
Cc1ccccc1S(=O)(=O)N1CC(=O)N2[C@H](CO)[C@@H](c3ccc(C#Cc4ccccc4)cc3)[C@@H]2C1,n,n,x,x,n,x
COCC(=O)Nc1ccc2c(c1)[C@@H]1C[C@H](CC(=O)NCCc3ccccc3)O[C@@H](CO)[C@@H]1O2,n,n,n,n,n,n
O=S(=O)(Nc1cccc(Oc2cnccn2)c1)c1ccc(F)cc1,n,n,n,n,40,n
C[C@H](CO)N1C[C@H](C)[C@H](CN(C)C)Oc2ccc(NC(=O)Nc3ccc(F)cc3)cc2C1=O,n,n,x,n,n,n
CCNC(=O)COC(=O)CCC(=O)c1cccs1,n,n,n,x,n,n
